Laboratory results published in ChEMBL document CHEMBL1268937, “Design of more potent squalene synthase inhibitors with multiple activities” (Bioorg Med Chem, 2010).
The source made the active and inactive calls. The calls are words filed in the database; no cut-off is given here.

How the values were obtained:
[1] = (§1) Inhibition of soybean lipoxygenase measured for 6 mins; parameters: species or system Glycine max
How it was run: (§2)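 Soybean lipoxygenase (250 U/mL) with sodium linoleate (100 µM) as substrate in Tris-HCl pH 9.0. Compounds added in 60% ethanol. Absorbance at 234 nm followed for 6 min at 28 °C. Each concentration assayed twice.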

Squalene synthase = target: T1, Squalene synthase (Rattus norvegicus, UniProt Q02769); experiment: Inhibition of squalene synthase in rat liver microsomes assessed as [3H] FPP to squalene conversion level after 10 mins by scintillation counting; parameters: species or system Microsome
T1 sequence (Q02769 whole entry): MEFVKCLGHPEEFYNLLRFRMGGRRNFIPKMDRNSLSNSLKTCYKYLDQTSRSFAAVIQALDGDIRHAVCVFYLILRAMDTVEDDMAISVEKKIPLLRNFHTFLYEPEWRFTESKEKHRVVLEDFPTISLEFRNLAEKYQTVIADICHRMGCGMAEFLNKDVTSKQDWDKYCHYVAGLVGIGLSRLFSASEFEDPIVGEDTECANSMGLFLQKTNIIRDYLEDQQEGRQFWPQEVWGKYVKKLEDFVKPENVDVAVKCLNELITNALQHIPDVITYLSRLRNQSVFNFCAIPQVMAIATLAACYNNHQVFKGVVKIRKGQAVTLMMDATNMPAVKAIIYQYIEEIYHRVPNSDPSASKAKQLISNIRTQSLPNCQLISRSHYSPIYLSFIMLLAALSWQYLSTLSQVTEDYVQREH
How it was run: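 Rat liver microsomes (18 µg protein/mL) in 50 mM phosphate pH 7.4 with 10 mM MgCl2 and 0.5 mM NADPH, preincubated with compounds for 10 min at 37 °C. Started with [3H]FPP and run for 10 min at 37 °C. Stopped with 15% ethanolic KOH, then 65 °C for 30 min. Squalene extracted into petroleum ether, washed and counted by scintillation. Triplicates; IC50 is the concentration giving 50% inhibition.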

Liver microsomes = experiment: Antioxidant activity in rat hepatic microsomes assessed as inhibition of lipid peroxidation after 45 min by spectrophotometric analysis; type: functional, Microsome
How it was run: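 Non-enzymatic peroxidation of rat hepatic microsomal lipids in buffer (150 mM, pH 7.4). Compounds in DMSO, 10 µM–1 mM. Started with fresh FeSO4 and incubated at 37 °C for 45 min. Thiobarbituric acid-reactive material read at 535 against 600 nm. Run in duplicate.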

Rattus norvegicus [2] = experiment: Antidyslipidemic activity against triton WR-1339-induced hyperlipidemia in rat assessed as reduction in plasma total cholesterol level at 56 umol/kg, ip after 24 hrs relative to control; type: functional; parameters: scale not given: the % may be the effect or the level left
How it was run: (§3)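 Hyperlipidemia induced in male Wistar rats by ip Triton WR 1339 (200 mg/kg, aqueous). Test compounds in saline given ip 1 h later; saline-only controls. Blood drawn from the aorta 24 h later. Plasma total cholesterol, LDL-cholesterol and triglycerides measured with commercial kits in duplicate. Values are means of 8–10 rats per compound.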

Rattus norvegicus [3] = experiment: Antidyslipidemic activity against triton WR-1339-induced hyperlipidemia in rat assessed as reduction in plasma LDL-cholesterol level at 56 umol/kg, ip after 24 hrs relative to control; type: functional; parameters: scale not given: the % may be the effect or the level left; how it was run: as §3
Rattus norvegicus [4] = experiment: Antidyslipidemic activity against triton WR-1339-induced hyperlipidemia in rat assessed as reduction in plasma triglyceride level at 56 umol/kg, ip after 24 hrs relative to control; type: functional; parameters: scale not given: the % may be the effect or the level left; how it was run: as §3
Rattus norvegicus [5] = experiment: Antiinflammatory activity in Wistar rat assessed as inhibition of carrageenan-induced paw edema at 300 umol/kg, ip after 3.5 hrs; type: functional
How it was run: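 Male Wistar rats (150–180 g) received 0.1 mL of 2% w/v carrageenan in saline intradermally into the right hind paw; the left paw served as control. Compounds were given ip right after carrageenan. Edema was taken as paw weight increase at 3.5 h and expressed as % inhibition versus the control group. Means of 8–10 rats; Student's t-test.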

Glycine max [6] = experiment: as §1; how it was run: as §2
Glycine max [7] = experiment: Inhibition of soybean lipoxygenase at up to 150 uM; conditions: TDE = time-dependent effect; how it was run: as §2

IC50 [1] | IC50 (Squalene synthase) | IC50 (Liver microsomes) | inhibition (Glycine max [6]) | inhibition (Glycine max [7]) | Structure (SMILES) | Activity (Rattus norvegicus [2]) | Activity (Rattus norvegicus [3]) | Activity (Rattus norvegicus [4]) | Activity (Rattus norvegicus [5])
24 µM | – | – | – | – | COc1ccc2cc([C@H](C)C(=O)O)ccc2c1 [NAPROXEN] | – | – | – | 51%
53 µM | 18.7 µM | 390 µM | Dose-dependent effect | tde | Br.COc1ccc2cc(C3(O)CN4CCCCC4CO3)ccc2c1 (stereo unspecified) | 45% | 46% | 37% | Active
84 µM | 40 µM | 220 µM | Dose-dependent effect | tde | Br.COc1ccc2cc(C3(O)CN(C)C4CCCCC4O3)ccc2c1 (stereo unspecified) | 36% | 33% | 47% | 53%
> 100 µM | 1.4 µM | 48 µM | – | – | Br.COc1ccc2cc(-c3ccc(C4(O)CN(C)C5CCCCC5O4)cc3)ccc2c1 (stereo unspecified) | 32% | 54% | 82% | Active
> 100 µM | 0.8 µM | 118 µM | – | – | Br.CN1CC(O)(c2ccc(-c3ccc4ccccc4c3)cc2)OC2CCCCC21 (stereo unspecified) | 43% | 48% | 32% | –

More lines, now with the values behind:

Structure (SMILES) | IC50 [1] | IC50 (Squalene synthase) | IC50 (Liver microsomes) | inhibition (Glycine max [6]) | inhibition (Glycine max [7]) | Activity (Rattus norvegicus [2]) | Activity (Rattus norvegicus [3]) | Activity (Rattus norvegicus [4]) | Activity (Rattus norvegicus [5])
Br.COc1ccc2cc(-c3ccc(C4(O)CN5CCCCC5CO4)cc3)ccc2c1 (stereo unspecified) | > 100 µM | 18 µM | 65 µM | – | – | 19% | 29% | 6% | Active
Br.CN1CCOC(O)(c2ccc3ccccc3c2)C1 (stereo unspecified) | > 300 µM | 135 µM | 640 µM | – | – | 51% | 36% | 40% | Active
CN1CC(O)(c2ccc(-c3ccccc3)cc2)OC2CCCCC21 (stereo unspecified) | 110 µM | – | – | – | – | 54% | 51% | 49% | –
Br.OC1(c2ccc(-c3ccc4ccccc4c3)cc2)CN2CCCCC2CO1 (stereo unspecified) | > 100 µM | – | 117 µM | – | – | 49% | 33% | 34% | Active
Br.OC1(c2ccc3ccccc3c2)CN2CCCCC2CO1 (stereo unspecified) | > 300 µM | 130 µM | 440 µM | – | – | 33% | 42% | 41% | Active
Br.CN1CCOC(O)(c2ccc(-c3ccc4ccccc4c3)cc2)C1 (stereo unspecified) | > 100 µM | 1.9 µM | 71 µM | – | – | 37% | 59% | 28% | Active
Br.COc1ccc2cc(C3(O)CN(C)CCO3)ccc2c1 (stereo unspecified) | 20 µM | 155 µM | 900 µM | Dose-dependent effect | tde | 62% | 24% | 51% | 58%
CC(C)(Sc1cc(C(C)(C)C)c(O)c(C(C)(C)C)c1)Sc1cc(C(C)(C)C)c(O)c(C(C)(C)C)c1 [PROBUCOL] | – | – | – | – | – | 18% | 18% | 11% | –
Br.COc1ccc2cc(-c3ccc(C4(O)CN(C)CCO4)cc3)ccc2c1 (stereo unspecified) | > 100 µM | 6.9 µM | 30 µM | – | – | 41% | 9% | 30% | –
Br.CN1CC(O)(c2ccc3ccccc3c2)OC2CCCCC21 (stereo unspecified) | > 300 µM | 15.1 µM | 600 µM | – | – | 43% | 39% | 51% | 54%
